Results published in ChEMBL document CHEMBL5380838, “Novel Aryl Sulfonamide Derivatives as NLRP3 Inflammasome Inhibitors for the Potential Treatment of Cancer” (J Med Chem, 2023).
Active and inactive are the calls of the source. The rule behind the calls is not given here.

Key:
[1] = test system: THP-1; assay: Suppression of ASC expression in LPS-treated human THP-1 cells at 1 to 1000 nM incubated for 30 mins followed by ATP stimulation for 1 hr […]; type: functional, cell-based; settings: dose 1-1000 nM, time 90.0 min
In short: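 PMA-differentiated THP-1 cells (1 × 10^6/well) primed with LPS 1 µg/mL for 3 h, then DMSO or compound in serum-free medium for 30 min, then 5 mM ATP for 1 h. RIPA lysates (20 µg) and concentrated supernatants run on SDS-PAGE and western blotted for NLRP3, ASC, caspase-1 and IL-1β, normalized to GAPDH; three independent experiments.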

[2] = test system: THP-1; assay: Suppression of pro-IL-1beta expression in LPS-treated human THP-1 cells at 1 to 1000 nM incubated for 30 mins followed by ATP stimulation for 1 hr […]; type: functional, cell-based; settings: dose 1-1000 nM, time 90.0 min
[3] = test system: BMDM; assay: Effect on NLRC4 inflammasome activation in LPS-treated mouse BMDM cells assessed as IL-1beta release at 1 uM incubated for 30 mins followed by Salmonella typhimurium flagellin stimulation for 2 hrs by ELISA method; type: functional, cell-based; settings: time 150.0 min
In short: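 BMDMs primed with LPS 100 ng/mL for 3 h, then compound 1 µM in serum-free medium for 30 min, then flagellin 100 ng/mL for 2 h; supernatant mouse IL-1β by ELISA.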

[4] = test system: BMDM; assay: Effect on ASC level in LPS-treated mouse BMDM cells at 1 uM incubated for 30 mins followed by ATP stimulation for 1 hr by Hoechst staining based microscopy; type: functional, cell-based; settings: time 90.0 min
In short: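 BMDMs primed with LPS 1 µg/mL for 2 h, given DMSO or compound 1 µM for 30 min, then 5 mM ATP for 1 h. Cells fixed in 4% PFA, permeabilized with 0.1% Triton X-100, stained with anti-ASC overnight at 4 °C plus fluorescent secondary, nuclei Hoechst 1 µM; confocal imaging with 63× oil objective.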

[5] = test system: Mus musculus; assay: Antiinflammatory activity in LPS-induced C57BL/6 mouse assessed as reduction in IL-1beta production in peritoneal exudate at 25 mg/kg, ip pretreated for 30 mins followed by LPS induction measured after 4 hrs by ELISA method; type: functional, organism-based; settings: time 4.5 hrs
In short: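 C57BL/6 mice given inhibitor 25 mg/kg IP (vehicle DMSO) 30 min before IP LPS 1 mg/kg; after 4 h, peritoneal exudate and blood collected, plasma from centrifugation 1000g 15 min 4 °C; IL-1β measured by ELISA; mean ± SEM of three independent experiments.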

[6] = test system: B16-F10; assay: Effect on NLRP3 expression in cytosolic luciferase-transfected mouse B16-F10 cells xenografted in C57BL/6 mouse at 25 mg/kg, ip administered thrice weekly measured after 14 days by Western blot analysis; type: functional, organism-based; settings: time 14.0 day
In short: (§1)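 Tumors from luciferase-expressing B16-F10 grafts in C57BL/6 mice, dosed IP at 25 mg/kg thrice weekly (DMSO controls), were excised at endpoint and homogenized in sucrose/HEPES/IGEPAL lysis buffer. Lysates were western blotted and bands expressed as fold ratio over β-actin (n = 5).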

[7] = test system: B16-F10; assay: Effect on total caspase-1 expression in cytosolic luciferase-transfected mouse B16-F10 cells xenografted in C57BL/6 mouse at 25 mg/kg, ip administered thrice weekly measured after 14 days by Western blot analysis; type: functional, organism-based; settings: time 14.0 day; in short: as §1
[8] = test system: B16-F10; assay: Effect on ASC expression in cytosolic luciferase-transfected mouse B16-F10 cells xenografted in C57BL/6 mouse at 25 mg/kg, ip administered thrice weekly measured after 14 days by Western blot analysis; type: functional, organism-based; settings: time 14.0 day; in short: as §1
[9] = test system: B16-F10; assay: Antiproliferative activity against cytosolic luciferase-transfected mouse B16-F10 cells xenografted in C57BL/6 mouse assessed as effect on cell growth at 25 mg/kg, ip administered thrice weekly measured after 5 days; type: functional, organism-based; settings: time 5.0 day
[10] = Metabolic stability in human liver microsomes assessed as intrinsic clearance measured per mg protein at 1 uM measured upto 60 mins by LC-MS/MS analysis; type: ADME, Microsome; settings: read-out: CLH
In short: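 Pooled human or CD-1 male mouse liver microsomes at 0.5 mg/mL with test compound 1 µM in 50 mM phosphate pH 7.4 and 3 mM MgCl2, preincubated 10 min at 37 °C. Percent parent remaining vs 0 min measured by LC-MS/MS. Cli = k/microsomal conc. × 1000; mean ± SD, n = 2.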

[11] = Tlast in C57BL/6 mouse at 25 mg/kg, ip measured for 0.083 to 24 hrs by LC-MS/MS analysis; type: ADME, organism-based; settings: in vivo, time 0.083-24 hrs
In short: (§2)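 Female C57BL/6 mice, 8 weeks old, 25–30 g, given a single IP dose of 25 mg/kg. Sampling at 5 and 20 min and 1, 2, 3, 6, 8 and 24 h, 3 mice per timepoint; Li-heparin plasma from the cava vein. ACN/MeOH precipitation with diclofenac internal standard, then LC-MS/MS in ESI(−) MRM mode, range 1–2000 ng/mL. Noncompartmental analysis, linear trapezoidal AUC.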

[12] = Clast in C57BL/6 mouse at 25 mg/kg, ip measured for 0.083 to 24 hrs by LC-MS/MS analysis; type: ADME, organism-based; settings: in vivo, time 0.083-24 hrs; in short: as §2

- microsomal CLint at 1 µM [10]: 45.8 µL/min/mg
- Tlast [11]: 24 h
- Clast [12]: 67 ng/mL
Compound: CC(C)[C@H](NS(=O)(=O)c1ccc([N+](=O)[O-])cc1)C(=O)Nc1c2c(cc3c1CCC3)CCC2
- Activity [1]: inactive
- Activity [2]: inactive
- Activity [3]: inactive
- Activity [4]: inactive
- Activity [5]: Active
- Activity [6]: inactive
- Activity [7]: inactive
- Activity [8]: inactive
- Activity [9]: inactive
